Data taken from ChEMBL document CHEMBL4177692, “Synthesis and antidepressant activity of a series of arylalkanol and aralkyl piperazine derivatives targeting SSRI/5-HT1A/5-HT7” (Bioorg Med Chem Lett, 2017).

Columns and labels:
[1] = target: Sodium-dependent serotonin transporter (Rattus norvegicus) (UniProt P31652); experiment: Inhibition of SERT in rat brain synaptosomes assessed as reduction in [3H]-5-HT uptake at 10 uM measured after 15 mins by scintillation counting method relative to control; assay type: subcellular
Outline: (§1)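 The 5-HT1A assay displaced [3H]-8-OH-DPAT from HEK-293 cell membrane homogenates. The 5-HT7 assay displaced [3H]-LSD from CHO cell membrane homogenates. The SERT assay measured [3H]-5-HT uptake into rat brain synaptosomes.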

[2] = target: T1, 5-hydroxytryptamine receptor 1A (Homo sapiens) (UniProt P08908); experiment: Displacement of [3H]8-OH-DPAT from recombinant human 5-HT1A receptor expressed in HEK293 cell membranes at 10 uM measured after 60 mins by scintillation counting method; outline: as §1
T1 sequence (whole entry): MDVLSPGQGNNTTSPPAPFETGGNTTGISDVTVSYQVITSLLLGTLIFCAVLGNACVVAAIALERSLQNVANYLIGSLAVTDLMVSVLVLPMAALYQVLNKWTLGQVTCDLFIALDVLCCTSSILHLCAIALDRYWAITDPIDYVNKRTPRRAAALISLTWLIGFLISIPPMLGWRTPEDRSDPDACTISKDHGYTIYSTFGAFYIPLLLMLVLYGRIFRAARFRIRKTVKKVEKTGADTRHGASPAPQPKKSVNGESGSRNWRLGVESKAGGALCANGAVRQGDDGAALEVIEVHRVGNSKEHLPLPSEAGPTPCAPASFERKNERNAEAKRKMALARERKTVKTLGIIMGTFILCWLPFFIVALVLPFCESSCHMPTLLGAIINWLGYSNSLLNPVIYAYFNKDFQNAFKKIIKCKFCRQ

[3] = target: T2, 5-hydroxytryptamine receptor 7 (Homo sapiens, UniProt P34969); experiment: Displacement of [3H]-LSD from recombinant human 5-HT7 receptor expressed in CHO cell membranes at 10 uM measured after 60 mins by scintillation counting method; outline: as §1
[4] = target: T3, Sodium-dependent serotonin transporter (Rattus norvegicus, UniProt P31652); experiment: Inhibition of SERT in rat brain synaptosomes assessed as reduction in [3H]-5-HT uptake measured after 15 mins by scintillation counting method; assay type: subcellular
Outline: (§2)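 The 5-HT1A assay used [3H]-8-OH-DPAT displacement on HEK-293 membranes. The 5-HT7 assay used [3H]-LSD displacement on CHO membranes. The SERT assay measured [3H]-5-HT uptake into rat brain synaptosomes.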

[5] = target: T2, 5-hydroxytryptamine receptor 7; experiment: Displacement of [3H]-LSD from recombinant human 5-HT7 receptor expressed in CHO cell membranes measured after 60 mins by scintillation counting method; outline: as §2
Mus musculus [6] = experiment: Antidepressant-like activity in mouse assessed as reduction in immobility time at 20 mg/kg, po administered once daily for 7 days measured last 4 mins of 6 mins test by forced swim test relative to control; assay type: functional; parameters: scale not given: the % may be the effect or the level left
Outline: (§3)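 Mouse forced swim test. Oral dosing once daily for 7 days at 10, 20 or 40 mg/kg/day. […] Read-out is immobility time. Data given as mean ± SEM, n = 10 per group, tested against vehicle at P<0.05 and P<0.01.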

[7] = Clearance in rat liver microsomes at 1 uM measured after 90 mins in presence of NADPH regenerating system by LC-MS/MS analysis; assay type: ADME, microsome; details: read-out: CLH
Mus musculus [8] = experiment: Antidepressant-like activity in mouse assessed as reduction in immobility time at 40 mg/kg, po administered once daily for 7 days measured last 4 mins of 6 mins test by forced swim test relative to control; assay type: functional; parameters: scale not given: the % may be the effect or the level left; outline: as §3
Mus musculus [9] = experiment: Antidepressant-like activity in po dosed mouse assessed as reduction in immobility time administered once daily for 7 days measured last 4 mins of 6 mins test by forced swim test; assay type: functional, organism-based; outline: as §3
[10] = target: T4, 5-hydroxytryptamine receptor 1A (Homo sapiens, UniProt P08908); experiment: Displacement of [3H]8-OH-DPAT from recombinant human 5-HT1A receptor expressed in HEK293 cell membranes measured after 60 mins by scintillation counting method
T4 sequence (P08908 whole entry): T1 sequence (whole entry)

Mus musculus [11] = experiment: Antidepressant-like activity in mouse assessed as reduction in immobility time at 10 mg/kg, po administered once daily for 7 days measured last 4 mins of 6 mins test by forced swim test relative to control; assay type: functional; parameters: scale not given: the % may be the effect or the level left; outline: as §3
[12] = Half-life in rat liver microsomes at 1 uM in presence of NADPH regenerating system by LC-MS/MS analysis; assay type: ADME, microsome
[13] = target: T5, 5-hydroxytryptamine receptor 1A (Rattus norvegicus, UniProt P19327); experiment: Displacement of [3H]8-OH-DPAT from rat cerebral cortex 5-HT1A receptor
T5 sequence (P19327 whole entry): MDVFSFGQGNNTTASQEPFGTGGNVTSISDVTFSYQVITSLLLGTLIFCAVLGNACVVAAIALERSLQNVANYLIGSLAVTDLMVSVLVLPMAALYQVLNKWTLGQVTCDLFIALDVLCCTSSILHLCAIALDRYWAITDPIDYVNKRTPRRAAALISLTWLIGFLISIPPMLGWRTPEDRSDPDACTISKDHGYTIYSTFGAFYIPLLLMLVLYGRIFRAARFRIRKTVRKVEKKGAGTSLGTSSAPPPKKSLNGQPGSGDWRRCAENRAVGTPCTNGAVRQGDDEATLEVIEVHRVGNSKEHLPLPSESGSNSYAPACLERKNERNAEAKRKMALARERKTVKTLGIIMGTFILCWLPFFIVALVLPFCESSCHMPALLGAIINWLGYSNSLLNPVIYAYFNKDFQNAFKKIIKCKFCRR

[14] = target: T3, Sodium-dependent serotonin transporter; experiment: Displacement of [3H]-paroxetine from rat cerebral cortex SERT
[15] = target: Sodium-dependent serotonin transporter (Homo sapiens, UniProt P31645); experiment: Binding affinity to SERT (unknown origin)
[16] = target: T4, 5-hydroxytryptamine receptor 1A; experiment: Binding affinity to 5-HT1A receptor (unknown origin)

Chain of Sodium-dependent serotonin transporter (Rattus norvegicus) (P31652 whole entry): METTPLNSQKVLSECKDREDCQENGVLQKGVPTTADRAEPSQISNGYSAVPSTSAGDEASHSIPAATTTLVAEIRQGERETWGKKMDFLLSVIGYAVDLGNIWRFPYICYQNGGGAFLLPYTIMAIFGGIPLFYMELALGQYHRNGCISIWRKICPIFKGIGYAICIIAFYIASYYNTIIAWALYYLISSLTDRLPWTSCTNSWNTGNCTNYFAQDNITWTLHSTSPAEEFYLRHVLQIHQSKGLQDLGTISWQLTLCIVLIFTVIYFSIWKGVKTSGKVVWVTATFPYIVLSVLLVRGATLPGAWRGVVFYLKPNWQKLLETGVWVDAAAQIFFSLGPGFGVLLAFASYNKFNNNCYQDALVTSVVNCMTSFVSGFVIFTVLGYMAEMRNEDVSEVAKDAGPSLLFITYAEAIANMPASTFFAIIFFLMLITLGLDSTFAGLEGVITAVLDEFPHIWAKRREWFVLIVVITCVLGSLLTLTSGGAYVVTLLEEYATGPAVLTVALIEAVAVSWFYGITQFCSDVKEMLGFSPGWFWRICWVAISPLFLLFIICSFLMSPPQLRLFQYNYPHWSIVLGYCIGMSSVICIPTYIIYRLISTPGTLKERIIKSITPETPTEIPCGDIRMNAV
T3 sequence (P31652 whole entry): as above
T2 sequence (P34969 whole entry): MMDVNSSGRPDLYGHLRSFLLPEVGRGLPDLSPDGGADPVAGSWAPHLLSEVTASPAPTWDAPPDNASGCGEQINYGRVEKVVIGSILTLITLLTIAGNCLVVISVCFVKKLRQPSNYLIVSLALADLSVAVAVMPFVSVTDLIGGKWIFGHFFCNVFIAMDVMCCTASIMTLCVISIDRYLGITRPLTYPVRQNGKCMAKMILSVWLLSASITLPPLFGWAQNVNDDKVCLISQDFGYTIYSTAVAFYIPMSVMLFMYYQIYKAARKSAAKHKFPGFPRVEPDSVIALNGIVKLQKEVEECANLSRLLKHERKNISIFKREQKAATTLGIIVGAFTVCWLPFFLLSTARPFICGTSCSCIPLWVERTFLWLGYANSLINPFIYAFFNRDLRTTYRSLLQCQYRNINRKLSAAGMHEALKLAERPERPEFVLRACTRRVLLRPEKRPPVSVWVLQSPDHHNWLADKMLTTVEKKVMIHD
Chain of Sodium-dependent serotonin transporter (Homo sapiens, UniProt P31645) (P31645 whole entry): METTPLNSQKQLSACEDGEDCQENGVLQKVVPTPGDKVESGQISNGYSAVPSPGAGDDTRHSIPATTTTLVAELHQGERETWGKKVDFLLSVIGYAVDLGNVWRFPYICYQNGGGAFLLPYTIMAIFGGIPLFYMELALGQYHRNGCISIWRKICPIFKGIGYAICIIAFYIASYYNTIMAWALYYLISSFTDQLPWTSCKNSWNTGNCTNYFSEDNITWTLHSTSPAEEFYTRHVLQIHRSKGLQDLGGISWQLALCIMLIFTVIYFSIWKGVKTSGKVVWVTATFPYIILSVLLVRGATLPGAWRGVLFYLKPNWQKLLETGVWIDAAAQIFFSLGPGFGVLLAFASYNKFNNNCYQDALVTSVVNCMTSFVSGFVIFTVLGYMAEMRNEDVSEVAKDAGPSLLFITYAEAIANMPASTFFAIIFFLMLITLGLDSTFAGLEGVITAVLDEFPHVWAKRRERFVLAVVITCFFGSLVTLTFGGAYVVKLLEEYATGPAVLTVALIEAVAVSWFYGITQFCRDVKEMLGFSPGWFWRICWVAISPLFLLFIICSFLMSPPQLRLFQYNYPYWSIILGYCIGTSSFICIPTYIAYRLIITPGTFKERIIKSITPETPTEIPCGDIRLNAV

Compound | inhibition [1] | inhibition [2] | inhibition [3] | IC50 [4] | also measured
CSc1ccccc1N1CCN(CCC(O)c2ccc(Cl)c(Cl)c2)CC1 (stereo not drawn) | 89% | 99.9% | 101% |  | 
Cc1cccc(-c2ccccc2N2CCN(CCc3ccc(Cl)c(Cl)c3)CC2)c1 | 72.3% | 98.4% | 94.7% |  | 
OC(CCN1CCN(c2ccccc2-c2ccccc2)CC1)c1ccc(Cl)c(Cl)c1 (stereo not drawn) | 98.9% | 98.9% | 102% | 0.59 µM | 
Clc1ccc(CCN2CCN(c3nsc4ccccc34)CC2)cc1Cl | 102% | 98.7% | 96% | 0.1 µM | Ki [5]: 0.012 µM; Activity (Mus musculus [6]): 21%; microsomal CLint at 1 µM [7]: 262 µL/min/mg; Activity (Mus musculus [8]): 45%; Activity (Mus musculus [9]): Dose-dependent effect; Ki [10]: 0.00084 µM; Activity (Mus musculus [11]): 17%; half-life at 1 µM [12]: 5.3 min
Cc1ccc(Sc2ccccc2N2CCNCC2)c(C)c1 [VORTIOXETINE] |  |  |  | 0.0029 µM | Ki [5]: 0.026 µM; Activity (Mus musculus [6]): 34 - 35%; microsomal CLint at 1 µM [7]: 153 µL/min/mg; half-life at 1 µM [12]: 9 min
COc1ccccc1N1CCN(CCC(O)c2csc3ccc(F)cc23)CC1 (stereo not drawn) |  |  |  |  | Ki [13]: 0.0023 µM; Ki [14]: 0.012 µM
Cc1ccc(-c2ccccc2N2CCN(CCc3ccc(Cl)c(Cl)c3)CC2)cc1 | 65.8% | 99.5% | 98.1% |  | 
Cc1ccc(-c2ccccc2N2CCN(CCc3ccc(Cl)c(Cl)c3)CC2)cc1C | 17.6% | 96.8% | 93.2% |  | 
COc1ccccc1N1CCN(CCC(O)c2ccc(Cl)c(Cl)c2)CC1 (stereo not drawn) | 88.8% | 99.3% | 101% |  | 
Clc1ccc(CCN2CCN(c3ccccc3-c3ccccc3)CC2)cc1Cl | 104% | 97.8% | 101% | 0.84 µM | Ki [5]: 0.00075 µM; Ki [10]: 0.0063 µM
OC(CN1CCN(c2ccccc2)CC1)c1ccc(Cl)c(Cl)c1 (stereo not drawn) | 112% | 98.5% | 99.8% | 0.34 µM | Ki [5]: 0.0032 µM; Activity (Mus musculus [6]): 26%; microsomal CLint at 1 µM [7]: 226 µL/min/mg; Activity (Mus musculus [8]): 30%; Activity (Mus musculus [9]): Dose-dependent effect; Ki [10]: 0.0024 µM; Activity (Mus musculus [11]): 16%; half-life at 1 µM [12]: 6.1 min
Fc1ccc(-c2ccccc2N2CCN(CCc3ccc(Cl)c(Cl)c3)CC2)cc1 | 92.1% | 98.8% | 96.7% | 0.95 µM | 
Cc1ccccc1-c1ccccc1N1CCN(CCc2ccc(Cl)c(Cl)c2)CC1 | 61.6% | 93.9% | 97.3% |  | 
COc1ccc2[nH]c([S+]([O-])Cc3ncc(C)c(OC)c3C)nc2c1 (stereo not drawn) [OMEPRAZOLE] |  |  |  |  | microsomal CLint at 1 µM [7]: 163 µL/min/mg; half-life at 1 µM [12]: 8.5 min
Fc1cccc(-c2ccccc2N2CCN(CCc3ccc(Cl)c(Cl)c3)CC2)c1 | 97.2% | 99.7% | 96.4% | 0.88 µM | 
Oc1ccccc1N1CCN(CCC(O)c2ccc(Cl)c(Cl)c2)CC1 (stereo not drawn) | 84.9% | 99.4% | 102% |  | 
COc1ccccc1N1CCN(CCCN2CCOc3ccccc32)CC1 |  |  |  |  | IC50 [15]: 0.195 µM; Ki [16]: 0.00148 µM
COc1ccc(-c2ccccc2N2CCN(CCc3ccc(Cl)c(Cl)c3)CC2)cc1 | 66.1% | 98.7% | 97.5% |  | 
OC(CCN1CCN(c2cccc(-c3ccccc3)c2)CC1)c1ccc(Cl)c(Cl)c1 (stereo not drawn) | 105% | 91.5% | 69.8% |  | 
Cc1ccc(-c2ccccc2N2CCN(CCc3ccc(Cl)c(Cl)c3)CC2)c(C)c1 | 31.5% | 83.2% | 93.5% |  | 
